Experimental data: ChEMBL document CHEMBL1123476, “Synthesis of congeners and prodrugs of the benzene maleimide photoadduct mitindomide as potential antitumor agents. 2” (J Med Chem, 1986)
Where “and” joins values, the source holds several entries; their conditions need not be identical. Identical values can stand only once.

What was measured:
[1] = Solubility was determined; format: physicochemical
P388 [2] = test: (§1) Antitumor activity in P-388 lymphocytic leukemia system at 200 mg/kg dose levels per injection.; format: functional, Mus musculus
Method in brief: (§2)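 P-388 leukemia in animals, Q01D×09 schedule: dose given daily for 9 days, in mg/kg per injection. Read-outs are survivors on day 4 (live/total animals), body-weight difference test minus control (g), and % T/C (median lifetime of treated ÷ median lifetime of controls × 100). Some compounds were tested in independent runs at different times.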

P388 [3] = test: (§3) Antitumor activity in P-388 lymphocytic leukemia system at 100 mg/kg dose levels per injection.; format: functional, Mus musculus; method in brief: as §2
P388 [4] = test: as §3; format: functional, Mus musculus; remark: listed apart in the source
Method in brief: (§4)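 P-388 leukemia in vivo, dosed Q01D×09 (one injection daily for 9 days, mg/kg per injection). Activity is %T/C, the median lifetime of treated animals divided by that of controls, ×100. Live animals on day 4 were counted against the total (survivors day 4). Repeat tests were done independently at different times.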

P388 [5] = test: Compound was tested for antitumor activity in P-388 lymphocytic leukemia system at 400 mg/kg dose levels per injection; 3/6; format: functional, Mus musculus; method in brief: as §2
P388 [6] = test: (§5) Antitumor activity in P-388 lymphocytic leukemia system at 50 mg/kg dose levels per injection.; format: functional, Mus musculus; method in brief: as §2
P388 [7] = test: Antitumor activity in P-388 lymphocytic leukemia system and the difference in body weight was calculated at 200 mg/kg dose levels per injection.; format: functional, Mus musculus; conditions: 200 mg/kg
P388 [8] = test: Compound was tested for antitumor activity in P-388 lymphocytic leukemia system and the difference in body weight was calculated at 400 mg/kg dose levels per injection; format: functional, Mus musculus
P388 [9] = test: Antitumor activity in P-388 lymphocytic leukemia system and the difference in body weight was calculated at 50 mg/kg dose levels per injection.; format: functional, Mus musculus
P388 [10] = test: as §1; format: functional, Mus musculus; method in brief: as §4; remark: listed apart in the source
P388 [11] = test: Compound was tested for antitumor activity in P-388 lymphocytic leukemia system at 400 mg/kg dose levels per injection; Toxic; format: functional, organism-based; design: dose 400 mg/kg; conditions: Mus musculus; method in brief: as §4
P388 [12] = test: as §5; format: functional, Mus musculus; method in brief: as §4; remark: listed apart in the source
[13] = Solubility was determined; INS= less than 0.1; format: physicochemical
P388 [14] = test: Compound was tested for antitumor activity in P-388 lymphocytic leukemia system at 400 mg/kg dose levels per injection; 6/6; format: functional, Mus musculus; method in brief: as §2
P388 [15] = test: Compound was tested for antitumor activity in P-388 lymphocytic leukemia system at 400 mg/kg dose levels per injection; format: functional, Mus musculus; method in brief: as §4
P388 [16] = test: Antitumor activity in P-388 lymphocytic leukemia system at 25 mg/kg dose levels per injection.; format: functional, Mus musculus; method in brief: as §2
P388 [17] = test: Antitumor activity in P-388 lymphocytic leukemia system and the difference in body weight calculated at 100 mg/kg dose levels per injection.; format: functional, Mus musculus
P388 [18] = test: Antitumor activity in P-388 lymphocytic leukemia system at 25 mg/kg dose levels per injection; format: functional, Mus musculus; method in brief: as §4
P388 [19] = test: Compound was tested for antitumor activity in P-388 lymphocytic leukemia system at 200 mg/kg dose levels per injection;6/6; format: functional, Mus musculus; method in brief: as §2
P388 [20] = test: Compound was tested for antitumor activity in P-388 lymphocytic leukemia system. at 400 mg/kg dose levels per injection; format: functional, Mus musculus; method in brief: as §4
P388 [21] = test: Compound was tested for antitumor activity in P-388 lymphocytic leukemia system at 200 mg/kg dose levels per injection; 5/6; format: functional, Mus musculus; method in brief: as §2
P388 [22] = test: Compound was tested for antitumor activity in P-388 lymphocytic leukemia system at 25 mg/kg dose levels per injection; 6/6; format: functional, Mus musculus; method in brief: as §2
P388 [23] = test: Compound was tested for antitumor activity in P-388 lymphocytic leukemia system at 200 mg/kg dose levels per injection.; format: functional, organism-based; design: dose 200 mg/kg; conditions: Mus musculus; method in brief: as §4
P388 [24] = test: Compound was tested for antitumor activity in P-388 lymphocytic leukemia system at 25 mg/kg dose levels per injection; format: functional, Mus musculus; method in brief: as §4
P388 [25] = test: Compound was tested for antitumor activity in P-388 lymphocytic leukemia system at 200 mg/kg dose levels per injection; format: functional, Mus musculus; method in brief: as §4
P388 [26] = test: Compound was tested for antitumor activity in P-388 lymphocytic leukemia system. at 200 mg/kg dose levels per injection; Toxic; format: functional, organism-based; design: dose 200 mg/kg; conditions: Mus musculus; method in brief: as §4
P388 [27] = test: Compound was tested for antitumor activity in P-388 lymphocytic leukemia system at 166.7 mg/kg dose levels per injection; Toxic; format: functional, organism-based; design: dose 166.7 mg/kg; conditions: Mus musculus; method in brief: as §4
P388 [28] = test: Compound was tested for antitumor activity in P-388 lymphocytic leukemia system at 100 mg/kg dose levels per injection; 5/6; format: functional, Mus musculus; method in brief: as §2
P388 [29] = test: Compound was tested for antitumor activity in P-388 lymphocytic leukemia system at 200 mg/kg dose levels per injection; 0/6; format: functional, Mus musculus; method in brief: as §2
P388 [30] = test: Compound was tested for antitumor activity in P-388 lymphocytic leukemia system. at 400 mg/kg dose levels per injection; Toxic; format: functional, organism-based; design: dose 400 mg/kg; conditions: Mus musculus; method in brief: as §4
P388 [31] = test: Antitumor activity in P-388 lymphocytic leukemia system and the difference in body weight was calculated at 25 mg/kg dose levels per injection.; format: functional, Mus musculus
P388 [32] = test: Compound was tested for antitumor activity in P-388 lymphocytic leukemia system at 400 mg/kg dose levels per injection; 5/6; format: functional, Mus musculus; method in brief: as §2

Structure (SMILES) | Survivors at day 4 (P388 [2]) | Survivors at day 4 (P388 [3]) | T/C (P388 [4]; 100 mg/kg) | Survivors at day 4 (P388 [6]) | Weight difference (P388 [7]) | Weight difference (P388 [8]) [g] | T/C (P388 [10]; 200 mg/kg) | T/C (P388 [12]) [%] | Solubility [13] | T/C (P388 [4]) [%] | Weight difference (P388 [4]) [g] | Survivors at day 4 (P388 [14]) | Weight difference (P388 [12]) [g] | Survivors at day 4 (P388 [16]) | T/C (P388 [12]; 50 mg/kg) | other results
CN1CCN(CN2C(=O)C3C4C=CC(C3C2=O)C2C(=O)N(CN3CCN(C)CC3)C(=O)C42)CC1 (stereo not drawn) | 6 | 6 | 126% and 113% | 6 | -3.1 g and -3.6 g | -6.4 | 122% and 128% | 108 |  |  |  |  |  |  |  | Solubility [1]: 2%; Survivors at day 4 (P388 [5]): 3; Weight difference (P388 [9]): 0 g; T/C (P388 [11]): Toxic
O=C1NC(=O)C2C1C(C(=O)O)C1C3C(=O)NC(=O)C3C1C2C(=O)O (stereo not drawn) | 6 | 6 |  | 6 |  |  | 92% and 91% | 94 | Insoluble | 97 | -0.7 | 6 | 0 |  |  | T/C (P388 [15]): 96%; Weight difference (P388 [15]): -0.2 g
O=C1C2C3C=CC(C2C(=O)N1CO)C1C(=O)N(CO)C(=O)C31 (stereo not drawn) | 6 | 6 | 144% and 137% | 6 | -3.4 g and -4.1 g |  | 160% and 152% |  |  |  |  |  |  | 6 | 127% and 140% | Solubility [1]: 0.5%; Weight difference (P388 [17]; 100 mg/kg): -3.9 g and -4 g; Weight difference (P388 [9]; 50 mg/kg): -2.5 g and -1.8 g; T/C (P388 [18]; 25 mg/kg): 114% and 132%
COC1=CC2C3C(=O)NC(=O)C3C1C1C3C(=O)NC(=O)C3C21 (stereo not drawn) | 6 | 6 |  | 6 | -0.3 g and -0.4 g | -2 | 101% and 90% | 99 | Insoluble | 101 |  | 6 |  |  |  | Survivors at day 4 (P388 [19]): 6; Weight difference (P388 [17]): -0.3 g; Weight difference (P388 [9]): 0 g; T/C (P388 [20]): 98%
CCOC(=O)N1C(=O)C2C3CCC(C2C1=O)C1C2C(=O)N(C(=O)OCC)C(=O)C2C31 (stereo not drawn) | 6 | 6 | 157% and 142% | 6 |  |  |  |  | Insoluble |  |  |  |  |  | 127% and 115% | Survivors at day 4 (P388 [21]): 5; Weight difference (P388 [4]; 100 mg/kg): -1.2 g and -2.2 g; Survivors at day 4 (P388 [22]): 6; T/C (P388 [10]): 222%; T/C (P388 [23]): Toxic; T/C (P388 [18]; 25 mg/kg): 111% and 104%; Weight difference (P388 [24]; 25 mg/kg): -0.5 g and -0.7 g; Weight difference (P388 [12]; 50 mg/kg): -0.3 g and -0.4 g; Weight difference (P388 [25]; 200 mg/kg): -4 g and -5.2 g
CN1CCN(CN2C(=O)C3C4C=CC(C3C2=O)C2C3C(=O)N(CN5CCN(C)CC5)C(=O)C3C42)CC1 (stereo not drawn) |  |  |  |  |  |  |  |  |  |  |  |  |  |  |  | T/C (P388 [26]): Toxic; T/C (P388 [27]): Toxic
O=C1NC(=O)C2C3C=CC(C12)C1C(=O)NC(=O)C31 (stereo not drawn) |  |  |  | 6 |  |  |  | 100 | Insoluble | 97 | -2.4 |  | -1.1 |  |  | Survivors at day 4 (P388 [21]): 5; Survivors at day 4 (P388 [28]): 5; Survivors at day 4 (P388 [22]): 6; T/C (P388 [10]): 92%; T/C (P388 [18]): 105%; Weight difference (P388 [24]): -0.7 g; Weight difference (P388 [25]): -4.3 g
CCOC(=O)N1C(=O)C2C3C=CC(C2C1=O)C1C2C(=O)N(C(=O)OCC)C(=O)C2C31 (stereo not drawn) | 6 | 6 | 152% and 145% | 6 |  |  |  |  | Insoluble |  |  |  |  | 6 | 135% and 121% | Survivors at day 4 (P388 [29]): 0; Weight difference (P388 [4]; 100 mg/kg): -4.6 g and -5.5 g; T/C (P388 [23]): Toxic; T/C (P388 [18]; 25 mg/kg): 124% and 116%; Weight difference (P388 [12]; 50 mg/kg): -0.6 g and -0.8 g; Weight difference (P388 [25]): -6.5 g
O=C(O)C1C2C(=O)N(CO)C(=O)C2C(C(=O)O)C2C3C(=O)N(CO)C(=O)C3C12 (stereo not drawn) | 6 | 6 | 120% and 107% | 6 |  |  | 114% and 120% |  |  |  |  | 6 |  |  | 92% and 105% | Weight difference (P388 [9]; 50 mg/kg): -0.9 g and -1.2 g; T/C (P388 [20]; 400 mg/kg): 129% and 131%
CC(=O)OC(C(=O)O)N1C(=O)C2C3C=CC(C2C1=O)C1C2C(=O)N(C(OC(C)=O)C(=O)O)C(=O)C2C31 (stereo not drawn) | 6 | 6 | 123% and 113% | 6 | -1.2 g and -0.5 g | -5.7 | 175% and 125% | 110 |  |  |  |  |  | 6 |  | T/C (P388 [30]): Toxic; Survivors at day 4 (P388 [5]): 3; Weight difference (P388 [31]): 0.2 g; Weight difference (P388 [9]): -0.3 g; T/C (P388 [24]): 103%
CN1C(=O)C2C3C=CC(C2C1=O)C1C2C(=O)N(C)C(=O)C2C31 (stereo not drawn) | 6 | 6 |  | 6 |  |  | 111% and 104% | 108 | Insoluble | 111 | -0.8 | 6 | -0.9 |  |  | Weight difference (P388 [25]; 200 mg/kg): -0.8 g and -1.4 g; T/C (P388 [15]): 135%; Weight difference (P388 [15]): -2 g
CC1=CC2(C)C3C(=O)NC(=O)C3C1C1(C)C3C(=O)NC(=O)C3C21 (stereo not drawn) | 6 | 6 |  | 6 |  |  |  | 108 | Insoluble | 109 | -1.5 | 6 | -0.9 |  |  | T/C (P388 [10]): 97%; T/C (P388 [20]): 101%; Weight difference (P388 [25]): -1.8 g; Weight difference (P388 [15]): -5.3 g
CCN(CC)CN1C(=O)C2C3C=CC(C2C1=O)C1C2C(=O)N(CN(CC)CC)C(=O)C2C31 (stereo not drawn) | 6 | 6 | 117% and 116% | 6 | -0.7 g and -0.6 g | -0.9 | 139% and 125% |  | Insoluble |  |  |  |  | 6 | 111% and 102% | Survivors at day 4 (P388 [32]): 5; Weight difference (P388 [17]; 100 mg/kg): -0.8 g and -0.4 g; Weight difference (P388 [31]): 0 g; Weight difference (P388 [9]; 50 mg/kg): -1 g and -0.5 g; T/C (P388 [24]): 103%; T/C (P388 [20]): 111%
